Sampled rows, rich in hits. Any-hit rate of the full collection: about 2.3%.
TRPC4 act: activators of mouse TRPC4 channel, primary screen, Fluo4 calcium, HEK293 TRPC4beta/mu-opioid cells; B-score at 10 µM; AID 2237, 2010; Short transient receptor potential channel 4 (Mus musculus), Q9QUQ5; 0.49% of 310,000 active; Fluo4 calcium fluorescence; active compounds read high;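 active means B-score above 5 SD of library B-scores, and initial fluorescence ratio not above library mean plus 5 SD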;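 further: positive B-score marks a calcium rise read as TRPC4 activation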
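Assay system – TRPC4beta and mu-opioid receptor HEK293 stable cells · Measured by – Fluo4 fluorescence, kinetic · Schedule – dye loading 45 min room temperature, 110 s kinetic read · Read-out – B-scored integrated calcium fluorescence ratio · Controls – buffer and maximal DAMGO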
TRPC6 inhibitor: mouse TRPC6 channel inhibitors, primary screen, cell-based, HEK293, membrane potential dye; AID 2553, 2010; Short transient receptor potential channel 6 (Mus musculus), Q61143; B-score at 10 µM; ACh-evoked depolarization; active compounds read low; 1.1% of 310,000 active;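 active means B-score under library mean minus 3 SD, initial fluorescence not abnormally high, positive integrated signal ratio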;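 further: B-score derived from integrated fluorescence ratio over the kinetic read; more negative B-score means stronger inhibition of depolarization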
TRPC4 inh: inhibitors of mouse TRPC4 channel, primary screen, Fluo4 calcium, HEK293 TRPC4beta/mu-opioid cells; Short transient receptor potential channel 4 (Mus musculus), Q9QUQ5; DAMGO-evoked Fluo4 calcium flux; active compounds read low; B-score at 10 µM; 0.39% of 300,000 active;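 active means B-score over 3 SD under the library average, no early fluorescence shift, positive overall ratio signal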
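Assay system – HEK293 line stably carrying TRPC4beta and mu-opioid receptor · Doses – single dose · Detection – Fluo4 calcium-dye fluorescence, kinetic read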
TRPC6 activator: mouse TRPC6 channel activators, primary screen, cell-based, HEK293, membrane potential dye | Short transient receptor potential channel 6 (Mus musculus), Q61143 | HEK293-TRPC6 membrane potential dye fluorescence; active compounds read high | B-score at 10 µM | 0.13% of 310,000 active | AID 2550, 2010;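 active means B-score of the integrated fluorescence ratio above library mean plus 3 SD, and starting fluorescence ratio within library mean plus 5 SD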;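 further: higher score means more depolarization so channel activation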
TRPC4 PAM: positive allosteric modulators of TRPC4, primary screen, cell-based, mouse TRPC4beta, HEK293 mu-opioid, Fluo-4 calcium. 0.42% of 310,000 active. DAMGO EC20, Fluo-4 Ca2+ flux; active compounds read high. B-score at 10 µM;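 active means B-score of calcium response area above 5 SD of library B-scores, with initial fluorescence ratio within 5 SD of library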;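 further: B-score of integrated fluorescence ratio over time as area under calcium response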
TRPC4 sel inh 2: mouse TRPC4 off-target activity of TRPC6 inhibitors, second screen; shares compounds with TRPC6 inhibitor; HEK293 TRPC4/MOR, membrane potential dye fluorescence; channel activated by saturating DAMGO dose; inhibition, % at 10 µM; 42% of 920 active; AID 2776;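 active means compounds whose fluorescence signal differed from control wells by over 3 SD, either direction, in both duplicate plates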
TRPC4 spec: mouse TRPC4 modulation by TRPC6 hits, confirmation, selectivity assay for TRPC6 inhibitor project, cell-based, HEK293 TRPC4/mu-opioid, membrane potential dye; shares compounds with TRPC6 inhibitor; membrane potential fluorescence; activity change, negative = inhibition, % at 10 µM; 61% of 920 active; AID 2777, 2010;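 active means rise or fall in signal beyond 3 SD of buffer-only wells in both replicate plates, either sign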;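 further: integrated kinetic ratio of fluorescence range over baseline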
HEK293 MPD ctr 2-1: nonspecific membrane potential effects, parental HEK293, confirmation, counter-screen for TRPC6 inhibitor project, cell-based, second counter screen | signal change vs control, % at 10 µM | 31% of 920 active | parental HEK293 membrane potential dye fluorescence; maximal acetylcholine challenge after compound addition | shares compounds with TRPC6 inhibitor;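 active means membrane potential signal moving either way by over 3 SD of the maximum-effect control, in both duplicate plates, meaning non-specific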
HEK293 MPD ctr-1: membrane potential modulation in parental HEK293, confirmation, counter-screen for TRPC6 inhibitor project, cell-based | shares compounds with TRPC6 inhibitor | parental HEK293 membrane potential dye fluorescence | membrane potential signal change, % at 10 µM | 60% of 920 active;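 active means membrane potential signal shifting up or down by more than 3 SD of buffer-only wells, on both duplicate plates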
HEK293 MPD ctr-2: parental HEK293 membrane potential modulation, confirmation, counter-screen for TRPC6 modulator project, cell-based; 51% of 2,400 active; shares compounds with TRPC6 inhibitor; membrane potential dye fluorescence; membrane potential signal change, % at 10 µM;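 active means membrane potential signal moves up or down beyond 5 SD from buffer-only wells, on both duplicate plates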
HEK293 MPD ctr 2-2: second counter-screen for TRPC6 modulators: effect in parental HEK293 cells; shares compounds with TRPC6 inhibitor; membrane potential dye fluorescence; after compound, maximal acetylcholine stimulation; inhibition, % at 10 µM; 14% of 2,400 active; AID 488926;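 active means membrane potential signal drops by more than 5 SD from the mean control signal, in both duplicate plates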;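 further: plate controls were acetylcholine ECmax control wells for no effect and buffer only wells for full effect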
TRPC4 ctr mod: TRPC4 modulation by TRPC6 hit compounds, confirmation, selectivity assay for TRPC6 modulator project, cell-based, HEK293 TRPC4/mu-opioid, membrane potential dye, mouse; shares compounds with TRPC6 inhibitor; AID 488927, 2010; 69% of 2,400 active; percent change from control (negative = decrease, positive = increase), % at 10 µM; membrane potential fluorescence;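 active means membrane potential signal moved up or down beyond 5 SD of buffer control wells, in both duplicate plates, actives on both sides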;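 further: plate controls were assay buffer wells for no effect and DAMGO maximal-effect wells for full effect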
TRPC4/MOR inh 2: mouse TRPC4 off-target activity of TRPC6 modulators, second screen; 55% of 2,400 active; shares compounds with TRPC6 inhibitor; HEK293 TRPC4/mu-opioid, membrane potential dye fluorescence; stimulated with maximal-effect DAMGO; AID 488928; inhibition, % at 10 µM;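 active means drop in membrane potential signal beyond 5 SD of the control wells in both duplicate plates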;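 further: TRPC4 counter screen for TRPC6 hits run under conditions tuned for TRPC6 not TRPC4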
TRPC6 inh conf: mouse TRPC6 channel inhibitors, confirmation, HEK293 cells, membrane potential dye, duplicate; 43% of 3,300 active; inhibition, % at 10 µM; ACh-evoked depolarization; shares compounds with TRPC6 inhibitor;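 active means fluorescence ratio falls more than 5 SD below the full-stimulation control mean, in both duplicate runs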;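 further: integrated fluorescence ratio of peak minus minimum over baseline after agonist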
TRPC6 act confirm: mouse TRPC6 channel activators, confirmation, HEK293 cells, membrane potential dye, duplicate. shares compounds with TRPC6 inhibitor. HEK293-TRPC6 membrane potential dye fluorescence, FDSS. activation, % at 10 µM. 11% of 2,800 active. AID 488961, 2010;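 active means ratio signal rise beyond 5 SD above unstimulated control wells' mean, seen in both duplicate runs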;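 further: plate controls were buffer EC0 wells for no effect and acetylcholine ECmax response for full effect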
Numbers without * were called inactive; i = inactive; nt = not tested or not shown.

SMILES | TRPC4 act | TRPC6 inhibitor | TRPC4 inh | TRPC6 activator | TRPC4 PAM | TRPC6 inh conf | others
COc1ccc(-n2c(CN3CCC(C(N)=O)CC3)nc3ccc([N+](=O)[O-])cc3c2=O)c(OC)c1 | i | i | i | i | i | nt
CN(C)S(=O)(=O)c1cccc(NC(=S)NCCc2ccccn2)c1 | i | i | i | i | i | nt
COc1ccccc1N1CCN(C(=O)c2cc3c(=O)n4cccc(C)c4nc3s2)CC1 | i | i | i | i | i | nt
Cn1cnc2cc(NC(=O)c3ccc(Cl)cc3)ccc21 | i | -5.3* | i | i | i | i | HEK293 MPD ctr-2=i;HEK293 MPD ctr 2-2=i;TRPC4 ctr mod=-11%*;TRPC4/MOR inh 2=i;TRPC6 act confirm=i
O=C(N/N=C\c1ccc([N+](=O)[O-])s1)C1COc2ccccc2O1 (stereo not given) | i | i | i | i | i | nt
CN(C)c1nc(F)c(F)c(S(=O)(=O)c2ccccc2)c1F | i | -5.3* | i | i | i | i | HEK293 MPD ctr-2=i;HEK293 MPD ctr 2-2=i;TRPC4 ctr mod=i;TRPC4/MOR inh 2=i;TRPC6 act confirm=i
CCOC(=O)c1c[nH]c2c(Cl)ccc(Cl)c2c1=O | i | -6.1* | i | i | i | i | HEK293 MPD ctr-2=-324%*;HEK293 MPD ctr 2-2=i;TRPC4 ctr mod=-39%*;TRPC4/MOR inh 2=43%*;TRPC6 act confirm=i
CCOC(=O)C1(Cc2ccc(OC)cc2)CCN(C(=O)CN2CCCCC2=O)CC1 | i | i | i | i | i | nt
CCN(CC)CCNC(=O)Cn1nc(Cc2ccncc2)c2ccccc2c1=O | i | -6.2* | i | i | i | i | HEK293 MPD ctr-2=i;HEK293 MPD ctr 2-2=i;TRPC4 ctr mod=i;TRPC4/MOR inh 2=i;TRPC6 act confirm=i

Screening results as filed in PubChem.
